A selection: hits, their analogues and other compounds. The true share with any hit is near 1%.
procasp7 counter – counter-screen: procaspase-7 (human) activation; recombinant procaspase-7, Ac-DEVD-pNA absorbance 405 nm; D23A/D198A/D206A triple mutant, cannot self-cleave; scale: DMSO 0, 5 µM enzyme 100; activation, % at 8.5 µM; 330,000 compounds, 0.093% hits;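 active = percent activation above the screen-wide mean plus 3 SD, cut at about 25% in these data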
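Detection: p-Nitroaniline absorbance at 405 nm, read at 0 and 120 min; system: Uncleavable procaspase-7 mutant enzyme; evaluation: % activation from two-timepoint absorbance difference, scaled to controls; times: 1 h enzyme–compound preincubation and 2 h substrate reaction, both 25 °C; buffer or medium: Zinc-free HEPES pH 7.4 with 300 mM NaCl, 0.01% Triton X-100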
LYPLA1 inh – LYPLA1 (human) inhibition in PME1 counter-screen | 320,000 compounds, 0.16% hits | inhibition, % at 5.9 µM | O75608 | recombinant LYPLA1, FP-Rh probe fluorescence polarization;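 active = inhibition above the mean of all tested compounds plus 3 SD, set per campaign, cut at about 14% in these data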;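 also: inhibitors block serine hydrolase probe labeling of LYPLA1 so polarization falls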
procasp3 activ – activates human procaspase-3 | P42574 | activation, % at 8.5 µM | recombinant procaspase-3 D3A, Ac-DEVD-pNA absorbance 405 nm | 330,000 compounds, 0.11% hits | AID 463141;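 active = activation above the mean of all tested compounds plus 3 SD, cut at about 21% in these data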
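Evaluation: percent activation relative to control range; Material: Procaspase-3 D3A mutant, all three cleavage aspartates alanine; Compound: single dose, 8.5 µM nominal compound, 0.8% DMSO; Replication: one well per compound; Signal: absorbance at 405 nm, 0 and 120 min; Schedule: 1 h preincubation plus 2 h reaction at 25 °C.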
Fam108B inh – counter-screen for RBBP9 inhibitors: inhibitors of mouse Fam108B; inhibition, % at 9.51 µM; 300,000 compounds, 0.33% hits; AID 1947; recombinant Fam108B, FP-Rh probe fluorescence polarization;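 active = inhibition above the screen mean inhibition plus 3 SD, computed separately per campaign, cut at about 18% in these data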;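 also: inhibitors lower polarization as less probe binds the enzyme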
PME-1 primary – blocks human protein phosphatase methylesterase 1 | Q9Y570 | recombinant PME-1, FP-Rh probe fluorescence polarization | inhibition, % at 5.9 µM | 320,000 compounds, 0.53% hits | AID 2130;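 active = inhibition above the campaign mean of all compounds plus 3 SD, cut at about 26% in these data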;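 also: competitive labeling of PME-1 active site by serine hydrolase directed probe; inhibitors block probe labeling so polarization falls and inhibition rises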
Target sequence (Q9Y570 whole entry, looked up): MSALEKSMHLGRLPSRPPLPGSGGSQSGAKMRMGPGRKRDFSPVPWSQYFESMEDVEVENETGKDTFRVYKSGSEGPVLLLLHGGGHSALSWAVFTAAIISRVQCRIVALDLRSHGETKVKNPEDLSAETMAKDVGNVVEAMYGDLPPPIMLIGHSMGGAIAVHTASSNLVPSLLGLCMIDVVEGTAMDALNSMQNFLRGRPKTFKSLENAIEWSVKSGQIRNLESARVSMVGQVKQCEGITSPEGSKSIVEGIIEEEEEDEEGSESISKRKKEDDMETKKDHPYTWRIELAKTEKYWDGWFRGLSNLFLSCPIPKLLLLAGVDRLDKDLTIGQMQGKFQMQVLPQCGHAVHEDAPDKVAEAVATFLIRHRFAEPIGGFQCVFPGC
LYPLA2 inh – counter-screen for PME1 inhibitors: inhibitors of human LYPLA2. O95372. 320,000 compounds, 0.38% hits. recombinant LYPLA2, FP-Rh probe fluorescence polarization. inhibition, % at 5.9 µM;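 active = inhibition above the screen-wide mean plus 3 SD, limit set per campaign, cut at about 26% in these data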
Target sequence (O95372 whole entry, looked up): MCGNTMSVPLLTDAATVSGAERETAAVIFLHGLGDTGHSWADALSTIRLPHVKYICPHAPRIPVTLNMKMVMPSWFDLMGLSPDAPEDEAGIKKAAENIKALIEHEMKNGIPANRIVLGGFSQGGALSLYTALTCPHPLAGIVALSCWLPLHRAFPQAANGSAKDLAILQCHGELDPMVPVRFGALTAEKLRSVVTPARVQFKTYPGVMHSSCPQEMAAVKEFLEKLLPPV
LYPLA2 confirm – counter-screen for PME1 inhibitors: confirmation of human LYPLA2 inhibitors. inhibition, % at 5.9 µM. shares compounds with LYPLA2 inh. recombinant LYPLA2, FP-Rh probe fluorescence polarization. AID 2232. 1,100 compounds, 72% hits;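 active = mean inhibition across replicates above the hit cutoff set in the primary screen, cut at about 26% in these data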;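 also: blocked labeling of the enzyme by serine hydrolase FP-Rh probe lowers polarization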
LYPLA2 ABPP – inhibitors of human LYPLA2; shares compounds with LYPLA2 inh; rhLYPLA2 in mouse brain proteome, gel ABPP FP-Rh; inhibition, % at 20 µM; 150 compounds, 30% hits;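 active = inhibition of LYPLA2 enzyme probe labeling above about 50%, limit read from the data; inactive = inhibition below that limit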;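 also: loss of FP-Rh probe labeling of the LYPLA2 gel band measured as band density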
Each line names hits and unclear results; the compound was inactive in the other large screens (follow-up assays come after a bar, where shown).

COC(=O)c1ccc(N2CCC(c3cc(-c4ccc(OC)cc4)n[nH]3)CC2)c([N+](=O)[O-])c1	LYPLA2 inh 26.2 | LYPLA2 confirm inactive
Cc1cccc(Nc2c([N+](=O)[O-])cc(C(=O)N3CC(=O)Nc4ccccc43)cc2[N+](=O)[O-])c1	LYPLA2 inh 32 | LYPLA2 confirm 38
O=C(NCc1ccco1)c1ccc2[nH]c(=O)c(=O)[nH]c2c1	LYPLA2 inh 28 | LYPLA2 confirm inactive
COc1ccc(C(=O)CCC(=O)N2CCN(c3ccc([N+](=O)[O-])cc3)CC2)cc1	LYPLA2 inh 29 | LYPLA2 confirm inactive
O=C(CSc1ccccc1)N1CCCC(N2CCN(c3ccccc3)CC2)C1 (stereo not given)	none
O=C(Nc1ccc(Cl)cc1)N1CCN(Cc2ccc3c(c2)OCO3)CC1	none
O=C(O)CCC(=O)N1CCN(c2ncccn2)CC1	none
Cn1c(SCC(=O)Nc2ccc3cn[nH]c3c2)nnc1-c1cnccn1	none
CN(NC(=O)c1ccccc1F)c1ccc([N+](=O)[O-])cn1	none
CC(=O)c1c(C)[nH]c(C(=O)COC(=O)CN(C)S(=O)(=O)c2ccc(Cl)cc2)c1C	LYPLA2 inh 35 | LYPLA2 confirm inactive
O=[N+]([O-])c1ccc(N/N=C/c2ccc[nH]2)cc1	none
Cn1cc(C(=O)Nc2ccc(Cl)c(Cl)c2)cn1	none
O=C(Nc1nc(-c2cccs2)cs1)c1ccc([N+](=O)[O-])o1	none (no result: Fam108B inh)
CCc1ccc(C(=O)Cn2ncc(Cl)c(Cl)c2=O)cc1	LYPLA2 inh 31 | LYPLA2 confirm 35
Cc1nc2scc(-c3cccs3)c2c(=O)[nH]1	none
Cc1nc(-c2ccccc2Cl)sc1C(=O)/C=C/N(C)C	none
C/C(=N\OC(=O)c1ccc(F)cc1)c1nccs1	none
CC(=O)c1ccc(N2CCN(C(=O)Nc3ccc(F)cc3)CC2)cc1	none
COc1ccc(N2CCN(C(=O)c3ccc(-c4ccccc4)cc3)CC2)cc1	LYPLA2 inh 34 | LYPLA2 confirm 35
O=C(OC1CCOC1=O)c1cc(-c2ccccc2)nc2ccccc12 (stereo not given)	none
O=C(CCCN1C(=O)c2cccc3cccc(c23)C1=O)N1CCN(c2ccc(F)cc2)CC1	LYPLA2 inh 54 | LYPLA2 confirm 50
CC(C)=CCc1c(O)cc2c(=O)c3ccc(O)cc3oc2c1O	none
O=C(Cc1ccc(-n2c(=O)[nH]c3ccsc3c2=O)cc1)N1CCN(c2ccc(Cl)cc2)CC1	LYPLA2 inh 30.9 | LYPLA2 confirm 28.6
CCN(Cc1nc(-c2ccc(OC)c(OC)c2)no1)C(=O)c1ccoc1C	none
COc1cc(OC)cc(C(=O)Nc2ccn(C)n2)c1	none (no result: Fam108B inh)
Cn1c(SCC(=O)Nc2ccc3cn[nH]c3c2)nnc1-c1cccs1	LYPLA2 inh 29 | LYPLA2 confirm inactive
COc1ccc(OC)c(-c2cc(C(=O)Nc3c(C)nn(Cc4ccc(Cl)cc4)c3C)no2)c1	LYPLA2 inh 44 | LYPLA2 confirm 87 | LYPLA2 ABPP inactive
O=C1c2ccccc2NC(c2ccco2)N1O (stereo not given)	none
COc1ccccc1C1CC(c2ccc(Cl)cc2Cl)Nc2nc(N)nn21 (stereo not given)	LYPLA2 inh 43 | LYPLA2 confirm 34
COc1ccc(N2CCN(C(=O)CSc3ccc([N+](=O)[O-])cc3)CC2)cc1	LYPLA2 inh 54 | LYPLA2 confirm 49
Cc1ccc(OCCn2cnc3cc([N+](=O)[O-])ccc3c2=O)cc1	none
O=C(C1CCN(c2ncnc3c2nc2n3CCCCC2)CC1)N1CCN(c2ccc(F)cc2)CC1	LYPLA2 inh 40.2 | LYPLA2 confirm 32.0
O=C(COc1ncnc2ccccc12)c1ccc(Cl)cc1	LYPLA2 inh 29 | LYPLA2 confirm inactive
c1ccc(OCCN2CCN(Cc3nc(-c4ccc5c(c4)OCO5)no3)CC2)cc1	LYPLA2 inh 26 | LYPLA2 confirm inactive
CCOc1ccccc1C(=O)NCC(=O)N1CCN(Cc2ccc3c(c2)OCO3)CC1	LYPLA2 inh 61.6 (no result: Fam108B inh) | LYPLA2 confirm 56.9 | LYPLA2 ABPP inactive
COc1ccc(N2CCN(C(=O)Cn3cnc4c3c(=O)n(C)c(=O)n4C)CC2)cc1	none
COc1ccc(N(CC(=O)NCCc2ccc(OC)c(OC)c2)S(=O)(=O)c2ccc(OC)c(OC)c2)cc1	none
Cc1ccc(S(=O)(=O)CCC(=O)Nc2ccccc2Br)cc1	none
Cc1cccc(NC(=O)Cn2nnc3sc4c(c3c2=O)CC(C)(C)OC4)c1	LYPLA2 inh 39 | LYPLA2 confirm 48
O=C(CN1C(=O)NC2(CCCC2)C1=O)Nc1ccc(S(=O)(=O)N2CCOCC2)cc1	LYPLA2 inh 30 | LYPLA2 confirm inactive
O=C(NCc1ccc2c(c1)OCO2)C1CCC(CNS(=O)(=O)c2cccc3nsnc23)CC1 (stereo not given)	LYPLA2 inh 34 | LYPLA2 confirm 38
O=C(COC(=O)c1ccc(O)cc1)c1ccc(S(=O)(=O)N2CCCCC2)cc1	LYPLA2 inh 44.3 (no result: Fam108B inh) | LYPLA2 confirm 34.7
O=C(ON=C1CCN(c2ccc([N+](=O)[O-])cc2)CC1)c1ccccc1	LYPLA2 inh 37 | LYPLA2 confirm 35
Cc1cccnc1NC(=O)C(c1ccccc1)c1ccccc1	LYPLA2 inh 27 | LYPLA2 confirm inactive
COc1cccc(NC(=O)CN2C(=O)CSc3ccc(S(=O)(=O)N4CCCCC4)cc32)c1	LYPLA2 inh 40 | LYPLA2 confirm 38
COc1ccc(OCC(=O)N2CCN(S(=O)(=O)c3ccc(Cl)cc3)CC2)cc1	none
Cc1ccc(OCC(=O)NCCc2c[nH]c3ccccc23)cc1	none
CC1(C)C(=O)CC[C@@]2(C)[C@H]1CC[C@@]1(C)CC3=C(CC[C@@H]12)[C@@]1(C)CCC(=O)C(C)(C)[C@@H]1CC3	none
COc1ccccc1NC(=O)C1CCCN(c2cnccn2)C1 (stereo not given)	none
O=C(Nc1ccccc1C(=O)NCc1ccccc1)C1=CSCCO1	none

Screening data from PubChem BioAssay.
